The source made the active and inactive calls. The rule behind the calls is not given here.
How the values were obtained:
[1] = molecular target: T1, Sodium- and chloride-dependent GABA transporter 1 (Homo sapiens, UniProt P30531); test: Inhibition of GAT-1 (unknown origin)
How it was run: (§1)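 Transporter transiently expressed in COS-7 cells, with compound tested in dose–response (EAATs at 0.5–500 μM) against vehicle. Nonspecific uptake from empty-vector (pcDNA3) COS-7 sister cultures was subtracted. IC50 came from nonlinear regression of at least three independent experiments run in triplicate.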
Target sequence in this assay (P30531 whole entry, looked up): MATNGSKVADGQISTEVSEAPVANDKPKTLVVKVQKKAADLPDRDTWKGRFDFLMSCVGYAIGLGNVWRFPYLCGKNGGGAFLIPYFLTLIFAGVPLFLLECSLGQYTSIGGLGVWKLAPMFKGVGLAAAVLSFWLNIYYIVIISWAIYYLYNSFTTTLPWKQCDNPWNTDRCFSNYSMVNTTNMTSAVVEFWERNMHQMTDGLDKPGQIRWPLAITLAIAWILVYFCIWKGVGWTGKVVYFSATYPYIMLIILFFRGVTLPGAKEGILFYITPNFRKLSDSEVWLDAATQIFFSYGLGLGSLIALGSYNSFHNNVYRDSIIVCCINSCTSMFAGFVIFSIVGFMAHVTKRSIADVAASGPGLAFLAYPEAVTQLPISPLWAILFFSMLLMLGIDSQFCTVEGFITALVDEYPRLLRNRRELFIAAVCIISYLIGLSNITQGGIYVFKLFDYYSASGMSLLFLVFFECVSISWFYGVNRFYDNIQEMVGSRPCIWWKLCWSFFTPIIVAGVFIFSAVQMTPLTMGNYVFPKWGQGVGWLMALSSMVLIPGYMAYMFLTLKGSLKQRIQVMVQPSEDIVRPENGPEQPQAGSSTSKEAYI

[2] = molecular target: T2, Sodium-dependent noradrenaline transporter (Homo sapiens, UniProt P23975); test: Inhibition of human NET expressed in MDCK cells using [3H]-norepinephrine as substrate at 200 uM after 10 mins by scintillation counting; format: cell-based
T2 sequence (P23975 whole entry): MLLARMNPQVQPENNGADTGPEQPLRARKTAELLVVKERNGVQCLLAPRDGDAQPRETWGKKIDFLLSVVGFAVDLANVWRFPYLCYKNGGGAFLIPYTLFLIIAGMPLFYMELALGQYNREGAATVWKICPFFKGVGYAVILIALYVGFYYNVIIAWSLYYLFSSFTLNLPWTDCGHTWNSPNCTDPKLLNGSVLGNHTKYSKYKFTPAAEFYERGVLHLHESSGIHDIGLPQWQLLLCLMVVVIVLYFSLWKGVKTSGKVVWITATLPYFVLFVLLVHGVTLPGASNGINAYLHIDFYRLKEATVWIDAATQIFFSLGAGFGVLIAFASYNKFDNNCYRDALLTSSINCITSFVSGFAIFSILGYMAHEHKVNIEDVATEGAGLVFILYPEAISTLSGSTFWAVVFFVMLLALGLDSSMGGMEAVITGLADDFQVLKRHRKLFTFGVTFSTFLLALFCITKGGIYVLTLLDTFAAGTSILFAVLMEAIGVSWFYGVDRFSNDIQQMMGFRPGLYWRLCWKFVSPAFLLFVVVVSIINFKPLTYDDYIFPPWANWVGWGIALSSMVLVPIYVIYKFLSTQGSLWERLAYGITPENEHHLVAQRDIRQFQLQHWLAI

[3] = molecular target: Sodium-dependent serotonin transporter (Homo sapiens, UniProt P31645); test: Inhibition of human SERT expressed in MDCK cells using [3H]-serotonin as substrate after 10 mins by scintillation counting; format: cell-based
Chain of Sodium-dependent serotonin transporter (P31645 whole entry): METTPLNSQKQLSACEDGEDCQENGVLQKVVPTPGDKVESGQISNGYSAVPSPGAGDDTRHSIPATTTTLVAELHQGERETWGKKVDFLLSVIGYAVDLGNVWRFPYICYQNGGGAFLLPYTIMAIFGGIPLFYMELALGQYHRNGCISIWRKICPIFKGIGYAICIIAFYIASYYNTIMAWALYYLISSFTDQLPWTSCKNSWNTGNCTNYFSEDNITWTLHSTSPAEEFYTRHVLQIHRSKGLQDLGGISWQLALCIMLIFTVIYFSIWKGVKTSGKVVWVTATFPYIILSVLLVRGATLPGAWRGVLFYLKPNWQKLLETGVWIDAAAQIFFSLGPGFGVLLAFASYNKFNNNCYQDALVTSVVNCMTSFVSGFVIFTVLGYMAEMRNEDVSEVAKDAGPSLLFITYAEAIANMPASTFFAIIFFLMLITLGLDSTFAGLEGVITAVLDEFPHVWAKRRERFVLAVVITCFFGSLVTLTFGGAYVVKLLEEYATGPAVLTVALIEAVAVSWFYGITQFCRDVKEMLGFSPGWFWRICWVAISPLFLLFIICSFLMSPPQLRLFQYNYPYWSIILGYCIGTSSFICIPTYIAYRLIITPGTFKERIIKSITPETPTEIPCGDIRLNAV
How it was run: (§2)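 Transfected MDCK cells were washed with PBS-CM and preincubated 10 min at room temperature with compound (0.2–200 or 0.5–500 μM) or vehicle. Uptake of 50 nM radiolabeled substrate then ran for 10 min at room temperature, with RO 41-0960 added for dopamine. Naive MDCK background was subtracted. IC50 came from nonlinear regression of three independent assays run in triplicate.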

[4] = molecular target: T3, Sodium-dependent dopamine transporter (Homo sapiens, UniProt Q01959); test: Inhibition of human DAT expressed in MDCK cells using [3H]-dopamine as substrate after 10 mins by scintillation counting; format: cell-based; how it was run: as §2
T3 sequence (Q01959 whole entry): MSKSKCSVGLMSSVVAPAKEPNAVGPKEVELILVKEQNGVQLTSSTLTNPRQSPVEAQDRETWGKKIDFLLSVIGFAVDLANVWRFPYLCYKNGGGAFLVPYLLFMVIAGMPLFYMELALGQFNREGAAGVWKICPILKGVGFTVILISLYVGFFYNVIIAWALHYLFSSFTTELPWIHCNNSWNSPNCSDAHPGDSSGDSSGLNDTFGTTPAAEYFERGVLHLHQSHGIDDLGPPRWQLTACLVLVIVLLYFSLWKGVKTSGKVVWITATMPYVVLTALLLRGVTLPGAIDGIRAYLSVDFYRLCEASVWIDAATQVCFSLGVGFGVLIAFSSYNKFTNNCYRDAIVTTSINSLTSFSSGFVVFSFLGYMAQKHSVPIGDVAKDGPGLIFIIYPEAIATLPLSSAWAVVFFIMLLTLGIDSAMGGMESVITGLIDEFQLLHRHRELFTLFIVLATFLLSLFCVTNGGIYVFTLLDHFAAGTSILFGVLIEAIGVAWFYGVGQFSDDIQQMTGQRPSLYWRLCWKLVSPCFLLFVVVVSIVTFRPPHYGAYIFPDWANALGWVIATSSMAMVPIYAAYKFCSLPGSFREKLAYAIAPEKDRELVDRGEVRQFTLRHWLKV

[5] = Toxicity in Wistar rat peripheral blood micronucleus
[6] = molecular target: T1, Sodium- and chloride-dependent GABA transporter 1; test: Activity at GAT1 (unknown origin) expressed in african green monkey COS7 cells assessed as GABA release at 0.5 to 500 uM after 10 mins using [3H]-GABA pretreated for 1 hr before compound addition followed by wash out by reversed transport efflux assay; format: cell-based; settings: COS-7
How it was run: (§3)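 Reverse-transport efflux of preloaded substrate: hDAT in MDCK GFP-hDAT cells, hNET and GAT-1 in transiently transfected COS-7 cells. Compound tested at 0.5–500 μM against vehicle (basal) release. Non-radiolabeled substrate served as the positive control for assay integrity.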
Target sequence in this assay (P30531 whole entry, looked up): as the sequence (P30531 whole entry, looked up) above

[7] = molecular target: T2, Sodium-dependent noradrenaline transporter; test: Activity at human NET expressed in african green monkey COS7 cells assessed as norepinephrine release at 0.5 to 500 uM after 10 mins using [3H]-norepinephrine pretreated for 1 hr before compound addition followed by wash out by reversed transport efflux assay; format: cell-based; settings: COS-7; how it was run: as §3
[8] = molecular target: T3, Sodium-dependent dopamine transporter; test: Activity at human DAT expressed in MDCK cells assessed as dopamine release at 0.5 to 500 uM after 10 mins using [3H]-dopamine pretreated for 1 hr before compound addition followed by wash out by reversed transport efflux assay; format: cell-based; how it was run: as §3
[9] = molecular target: T1, Sodium- and chloride-dependent GABA transporter 1; test: Allosteric modulation of GAT-1 (unknown origin) expressed in african green monkey COS7 cells using [3H]-GABA as substrate at 20 uM; format: cell-based; settings: COS-7
How it was run: (§4)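 Cells were preincubated with or without 20 μM compound for 10 min at room temperature. Uptake then ran with eight concentrations of unlabeled/radiolabeled substrate mix, in triplicate. Dopamine (99.9%:0.1%, 45 nM–100 μM) was used in hDAT MDCK cells and GABA (99.95%:0.05%) in GAT-1 COS-7 cells. Nonspecific uptake was subtracted, Michaelis–Menten Vmax/KM were fitted, and n≥3 independent assays were analysed by paired t-test.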
Target sequence in this assay (P30531 whole entry, looked up): as above

[10] = molecular target: T3, Sodium-dependent dopamine transporter; test: Non-competitive inhibition of human DAT expressed in MDCK cells using [3H]-dopamine as substrate; format: cell-based; how it was run: as §4
[11] = molecular target: T1, Sodium- and chloride-dependent GABA transporter 1; test: Non-competitive inhibition of GAT-1 (unknown origin) expressed in african green monkey COS7 cells using [3H]-GABA as substrate; format: cell-based; settings: COS-7; how it was run: as §4
Target sequence in this assay (P30531 whole entry, looked up): as above

[12] = molecular target: T4, Sodium- and chloride-dependent glycine transporter 1 (Homo sapiens, UniProt P48067); test: Inhibition of GlyT1 (unknown origin) expressed in MDCK cells using [3H]-glycine as substrate after 10 mins by scintillation counting; format: cell-based; how it was run: as §2
T4 sequence (P48067 whole entry): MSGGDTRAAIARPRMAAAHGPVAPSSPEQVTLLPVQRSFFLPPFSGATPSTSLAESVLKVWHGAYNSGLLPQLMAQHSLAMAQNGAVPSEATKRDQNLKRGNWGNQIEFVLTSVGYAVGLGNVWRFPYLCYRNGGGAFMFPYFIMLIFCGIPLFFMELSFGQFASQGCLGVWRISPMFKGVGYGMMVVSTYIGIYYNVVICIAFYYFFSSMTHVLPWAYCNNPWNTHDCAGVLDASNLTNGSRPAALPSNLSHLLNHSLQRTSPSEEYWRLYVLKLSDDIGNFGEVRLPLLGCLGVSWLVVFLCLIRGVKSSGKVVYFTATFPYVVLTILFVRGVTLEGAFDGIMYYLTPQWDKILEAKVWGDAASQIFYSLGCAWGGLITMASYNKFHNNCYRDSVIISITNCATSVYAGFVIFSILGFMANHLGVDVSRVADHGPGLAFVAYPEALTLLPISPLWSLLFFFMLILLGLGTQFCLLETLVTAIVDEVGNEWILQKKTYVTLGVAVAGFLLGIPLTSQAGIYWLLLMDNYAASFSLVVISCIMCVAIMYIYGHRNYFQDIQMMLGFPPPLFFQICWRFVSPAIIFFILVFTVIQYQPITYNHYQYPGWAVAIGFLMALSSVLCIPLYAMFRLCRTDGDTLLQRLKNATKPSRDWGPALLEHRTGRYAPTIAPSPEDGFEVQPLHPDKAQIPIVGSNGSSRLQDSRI

[13] = molecular target: T5, Excitatory amino acid transporter 3 (Homo sapiens, UniProt P43005); test: Inhibition of EAAT3 (unknown origin) expressed in african green monkey COS7 cells using [3H]-glutamic acid as substrate after 10 mins by scintillation counting; format: cell-based, COS-7; how it was run: as §1
T5 sequence (P43005 whole entry): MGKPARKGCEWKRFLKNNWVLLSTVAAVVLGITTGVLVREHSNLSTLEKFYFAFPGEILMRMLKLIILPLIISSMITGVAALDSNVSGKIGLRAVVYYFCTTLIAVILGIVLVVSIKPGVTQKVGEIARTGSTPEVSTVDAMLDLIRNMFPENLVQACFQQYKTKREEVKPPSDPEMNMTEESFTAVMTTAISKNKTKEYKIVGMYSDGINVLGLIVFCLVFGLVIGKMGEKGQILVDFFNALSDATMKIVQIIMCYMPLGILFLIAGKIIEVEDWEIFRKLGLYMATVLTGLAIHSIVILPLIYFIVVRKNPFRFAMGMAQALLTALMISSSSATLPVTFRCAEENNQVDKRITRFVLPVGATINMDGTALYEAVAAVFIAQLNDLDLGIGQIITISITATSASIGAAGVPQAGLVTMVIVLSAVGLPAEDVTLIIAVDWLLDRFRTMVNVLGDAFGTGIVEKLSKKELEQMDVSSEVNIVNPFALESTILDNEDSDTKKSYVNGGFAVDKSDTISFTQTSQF

[14] = molecular target: Excitatory amino acid transporter 2 (Homo sapiens, UniProt P43004); test: Inhibition of EAAT2 (unknown origin) expressed in african green monkey COS7 cells using [3H]-glutamic acid as substrate after 10 mins by scintillation counting; format: cell-based, COS-7; how it was run: as §1
Chain of Excitatory amino acid transporter 2 (P43004 whole entry): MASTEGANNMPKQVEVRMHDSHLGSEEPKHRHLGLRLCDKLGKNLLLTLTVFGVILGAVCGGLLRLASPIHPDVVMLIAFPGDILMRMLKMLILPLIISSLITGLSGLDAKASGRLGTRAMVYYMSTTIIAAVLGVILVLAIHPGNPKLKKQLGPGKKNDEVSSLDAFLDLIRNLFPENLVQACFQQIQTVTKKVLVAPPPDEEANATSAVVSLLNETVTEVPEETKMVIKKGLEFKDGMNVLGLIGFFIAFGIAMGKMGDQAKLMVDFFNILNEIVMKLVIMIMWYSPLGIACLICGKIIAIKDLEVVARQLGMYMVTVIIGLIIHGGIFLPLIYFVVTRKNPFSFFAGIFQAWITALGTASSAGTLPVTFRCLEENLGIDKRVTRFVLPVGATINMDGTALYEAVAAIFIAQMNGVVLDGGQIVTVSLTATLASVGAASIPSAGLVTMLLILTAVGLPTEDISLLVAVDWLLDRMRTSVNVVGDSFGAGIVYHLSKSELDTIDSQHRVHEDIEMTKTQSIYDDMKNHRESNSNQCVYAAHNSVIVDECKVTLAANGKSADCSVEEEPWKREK

[15] = molecular target: Excitatory amino acid transporter 1 (Homo sapiens, UniProt P43003); test: Inhibition of EAAT1 (unknown origin) expressed in african green monkey COS7 cells using [3H]-glutamic acid as substrate after 10 mins by scintillation counting; format: cell-based, COS-7; how it was run: as §1
Chain of Excitatory amino acid transporter 1 (P43003 whole entry): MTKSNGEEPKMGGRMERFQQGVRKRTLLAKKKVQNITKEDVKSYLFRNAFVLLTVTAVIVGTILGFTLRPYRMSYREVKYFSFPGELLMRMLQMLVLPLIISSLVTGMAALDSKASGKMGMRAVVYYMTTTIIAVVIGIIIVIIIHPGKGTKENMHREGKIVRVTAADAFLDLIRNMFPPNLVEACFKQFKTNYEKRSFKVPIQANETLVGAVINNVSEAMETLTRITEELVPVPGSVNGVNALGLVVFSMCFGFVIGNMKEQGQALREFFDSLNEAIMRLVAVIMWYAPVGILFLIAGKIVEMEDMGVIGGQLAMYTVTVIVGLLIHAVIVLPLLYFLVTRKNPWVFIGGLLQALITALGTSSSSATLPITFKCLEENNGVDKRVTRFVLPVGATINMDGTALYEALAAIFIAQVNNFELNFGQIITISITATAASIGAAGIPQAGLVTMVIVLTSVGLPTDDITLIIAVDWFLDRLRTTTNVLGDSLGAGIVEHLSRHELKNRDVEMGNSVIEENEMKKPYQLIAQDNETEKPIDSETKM

[16] = molecular target: T6, Sodium- and chloride-dependent GABA transporter 3 (Homo sapiens, UniProt P48066); test: Inhibition of GAT-3 (unknown origin) expressed in african green monkey COS7 cells using [3H]-GABA as substrate after 10 mins by scintillation counting; format: cell-based, COS-7; how it was run: as §1
T6 sequence (P48066 whole entry): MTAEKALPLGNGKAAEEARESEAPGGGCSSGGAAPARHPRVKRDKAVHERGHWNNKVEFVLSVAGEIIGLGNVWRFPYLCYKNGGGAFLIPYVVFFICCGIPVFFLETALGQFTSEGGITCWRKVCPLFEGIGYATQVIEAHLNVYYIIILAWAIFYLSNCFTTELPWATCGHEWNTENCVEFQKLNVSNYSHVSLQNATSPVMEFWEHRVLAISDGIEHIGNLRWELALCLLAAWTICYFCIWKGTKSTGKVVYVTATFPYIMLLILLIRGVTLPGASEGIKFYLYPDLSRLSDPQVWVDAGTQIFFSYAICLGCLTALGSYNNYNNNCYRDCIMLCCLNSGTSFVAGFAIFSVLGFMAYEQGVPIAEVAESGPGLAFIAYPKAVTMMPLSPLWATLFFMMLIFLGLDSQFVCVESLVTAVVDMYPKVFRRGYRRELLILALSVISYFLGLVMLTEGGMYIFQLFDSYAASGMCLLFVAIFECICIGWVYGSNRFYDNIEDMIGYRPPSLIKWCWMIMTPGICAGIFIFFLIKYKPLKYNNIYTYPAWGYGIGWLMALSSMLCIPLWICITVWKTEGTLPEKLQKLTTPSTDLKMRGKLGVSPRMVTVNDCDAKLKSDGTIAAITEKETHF

[17] = molecular target: T1, Sodium- and chloride-dependent GABA transporter 1; test: Inhibition of GAT-1 (unknown origin) expressed in african green monkey COS7 cells using [3H]-GABA as substrate after 10 mins by scintillation counting; format: cell-based, COS-7; how it was run: as §1
Target sequence in this assay (P30531 whole entry): as the sequence (P30531 whole entry, looked up) above

[18] = molecular target: T2, Sodium-dependent noradrenaline transporter; test: Inhibition of human NET expressed in MDCK cells using [3H]-norepinephrine as substrate after 10 mins by scintillation counting; format: cell-based; how it was run: as §2
[19] = molecular target: T2, Sodium-dependent noradrenaline transporter; test: Non-competitive inhibition of human NET expressed in COS-7 cells using [3H]-norepinephrine as substrate

For `O=C(O)C1=CCCN(CCOC(c2ccc(C(F)(F)F)cc2)c2ccc(C(F)(F)F)cc2)C1`, the IC50 [1] was 0.26 µM.
For `O=C(O)C1=CCCN(CCON=C(c2ccccc2)c2ccccc2)C1`, the IC50 [1] was 0.04 µM.
In the case of `COC1OC[C@@H](Cc2ccc3c(c2)OCO3)[C@@H]1Cc1ccc2c(c1)OCO2` (stereo partly drawn) [(-)-O-METHYLCUBEBIN], the inhibition [2] is reported as “inactive”, the IC50 [3] is reported as 90.3 µM and the IC50 [4] is reported as 78.6 µM.
With `O=C1OC[C@H](Cc2ccc3c(c2)OCO3)[C@H]1Cc1ccc2c(c1)OCO2` [HINOKININ] the Activity [5] was “Non-toxic”, the Activity [6] was “inactive” and the Activity [7] was “inactive”. For the same compound, the Activity [8] was “inactive”, the Activity [9] was “Active” and the inhibition [10] was “Active”. For the same compound, the inhibition [11] was “Active”, the IC50 [12] was greater than 500 µM and the IC50 [13] was greater than 500 µM. The IC50 [14] was greater than 100 µM, the IC50 [15] was greater than 500 µM and the IC50 [16] was greater than 500 µM. For the same compound, the IC50 [17] was 20.6 µM, the IC50 [3] was 175 µM and the IC50 [18] was 8.76 µM. For the same compound, the IC50 [4] was 8.35 µM, the inhibition [4] was “Dose-dependent effect” and the inhibition [19] was “Active”.
For `O[C@H]1OC[C@H](Cc2ccc3c(c2)OCO3)[C@H]1Cc1ccc2c(c1)OCO2`, the IC50 [3] was greater than 200 µM, the IC50 [18] was greater than 200 µM and the IC50 [4] was 12 µM. The inhibition [4] was “Dose-dependent effect”.
